Rows were chosen to be rich in hits. Some 8.7% of all compounds tested hit in one or more screens of this group.
PTK2B oligo ant = blocks oligomerization of human Pyk2 in cells. z-score (the deposit names both 25 µM and 10 µM). actives 0.83% (n = 99,000). AID 1347419. Q293 cells, Pyk2 FERM NanoBiT luminescence; stronger effect = lower value;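 active means Z-score of -3 or lower, scaled per plate to the spread of control and sample wells; inactive means z-score above -3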;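 further: negative z-score means lost luminescence so less FERM oligomerization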
Cav3 T inh = inhibitors of human Cav3.2 T-type calcium channel; O95180; Cav3.2-expressing cells, Fluo-4 calcium fluorescence FDSS; stronger effect = lower value; B-score at 10 µM; actives 4% (n = 100,000);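 active means single-dose well whose peak fluorescence ratio is a statistical outlier from its plate by either plate-standardised score or position-corrected B-score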
PostGolgi yeast = growth inhibition of a yeast mutant, post-Golgi transport screen. post-Golgi transport phenotypic cell assay. AID 739. actives 0.9% (n = 98,000). inhibition, % at 10 µM;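 further: yeast cells grown in 1536-well plates; yeast grown about 18 h at 30C before absorbance read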
Ecoli WT expand = blocks growth of wild type E. coli BW25113; OD600 absorbance; actives 0.15% (n = 98,000); growth inhibition, % at 100 µM; AID 710;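 active means growth inhibition above about 50% at one test dose, limit read from the data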;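 further: growth measured after 20 h incubation at 37 °C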
tolC growth inh = E. coli tolC mutant growth inhibition | E. coli BW25113 tolC mutant growth, OD615 | growth inhibition, % at 10 µM (by protocol) | actives 2.2% (n = 65,000) | AID 573;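 active means growth inhibition at or above a cutoff equal to the mean over every tested compound plus 3 SD, cut at about 60% in these data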;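 further: growth measured after 20 h incubation at 37 °C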
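Doses: one dose of 10 µM final / Material: E. coli BW25113 ΔtolC::kan, tolC deletion mutant strain / Buffer or medium: LB with kanamycin 50 µg/mL / Evaluation: percent growth inhibition / Detection: optical density read at 615 nm / Incubation: 37 °C, 20 h exposure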
PostGolgi ctrl = inhibits growth of the yeast control strain. efflux-deficient yeast background strain, growth absorbance A615, 16 h. inhibition, % at 10 µM. actives 5% (n = 98,000)
A number is an active result; . = inactive; / = not tested or not shown. Unless noted, no stated cut-off is given here; in the data, active means inhibition above about 30%; inactive means the rest.

SMILES	PTK2B oligo ant	Cav3 T inh	PostGolgi yeast	Ecoli WT expand	tolC growth inh	PostGolgi ctrl
O=C(COc1ccccc1)NNc1c2ccccc2nc2ccccc12	.	/	.	.	/	44
O=C(COC(=O)C1c2ccccc2Oc2ccccc21)Nc1ccc2c(c1)OCO2	.	-4.27	.	.	.	.
CN=C(Nc1ccccc1)SC1CC(=O)N(c2ccc(C(=O)OC)cc2)C1=O (configuration not stated)	.	.	.	.	/	37
Cc1onc(-c2c(F)cccc2Cl)c1C(=O)Nc1nnc(-c2ccccc2)s1	-3.1	.	.	.	/	.
O=C(O)/C=C/c1cn(-c2ncc(C(F)(F)F)cc2Cl)c2ccccc12	.	.	.	.	/	.
CC(C)N(Cc1nc(-c2ccccc2)no1)C(=O)C1CCCCC1	.	.	.	.	/	.
CC(C)(C)n1nnnc1CN1C2CCC1CC(NC(=O)Nc1ccccc1)C2 (configuration not stated)	.	.	.	.	.	.
COc1c(S(=O)(=O)N2CCCCC2)ccc2c(S(=O)(=O)N3CCCCC3)cccc12	-3.47	/	/	/	.	/
CCOc1ccc(-n2c(SCc3nc(-c4ccc(C)cc4)no3)nnc2-c2ccncc2)cc1	.	-4.25	.	.	/	.
O=C(Cn1cnc2c(nnn2Cc2ccc(F)cc2)c1=O)N1CCN(c2ccccc2)CC1	.	/	.	.	.	.
Cc1cc(C(F)(F)F)n2nc(-c3cnn(C)c3C(F)(F)F)c(Cl)c2n1	.	.	.	.	/	.
O=C(Nc1ccc2c(c1)OCCO2)c1cc2sccc2n1Cc1ccccc1	-3.8	-5.6	.	.	/	.
COc1ccc(C(=O)/C=C/c2ccccc2OC)c(OC(=O)c2ccc([N+](=O)[O-])cc2)c1	-3.3	.	/	/	/	/
CSc1nnc2c(n1)OC(C1CC=C(C)CC1)Nc1ccccc1-2 (configuration not stated)	/	/	/	/	.	/
Cc1ccccc1C(=O)O/N=C/c1c(N2CCOCC2)n(C)c2ccccc12	.	.	54	.	/	40
C=CCn1c(Cc2cccs2)nnc1SCC(=O)c1ccc2ccccc2c1	.	.	.	.	/	.
COc1ccc(/C=N/n2c(SC)nnc2-c2ccccc2)cc1C	.	.	.	.	86.9	42.9
CCOC(=O)C1CCN(c2nc3cc(OC)ccc3cc2C#N)CC1	.	.	.	.	75	.
CC(=O)Nc1ccc(S(=O)(=O)N2CCN(c3cccc(C)c3C)CC2)cc1	/	.	.	.	.	51
C=CCn1c(N2CCCCCC2)nc2c1c(=O)[nH]c(=O)n2C	.	.	.	.	.	.
Cc1cc(NC(=O)c2cccc(F)c2)no1	.	/	.	.	/	.
CCc1ccc(C(=O)COc2ccc(NC(C)=O)cc2)cc1	.	.	.	.	/	.
COCCNC(=O)Cn1cc2c(n1)CCC(C)C2 (configuration not stated)	/	.	.	.	.	.
Cc1cc(NS(=O)(=O)c2ccc(NC(=O)COc3ccccc3C(C)C)cc2)no1	/	.	.	.	61.9	.
COc1ccc2c(=O)c3c(=O)n(Cc4ccco4)c(-c4cc(OC)c(OC)c(OC)c4)nc3oc2c1	.	.	/	/	.	/
SMILES	PTK2B oligo ant	Cav3 T inh	PostGolgi yeast	Ecoli WT expand	tolC growth inh	PostGolgi ctrl
CCCOC(=O)C1=C(C)OC23OC(N)=C(C#N)C12C(=O)c1ccccc13 (configuration not stated)	.	.	/	/	/	/
CCCOC1(NC(=O)c2ccccc2)C(C)=CC(=O)C=C1C	.	.	.	.	.	.
O=C(Nc1ccccc1Sc1ccccc1)C1CCCO1 (configuration not stated)	.	.	.	.	.	38
Cc1ccc(-c2cnc(N)n2C)cc1C	.	.	.	.	.	.
O=C(CCCn1c(=S)[nH]c2cc3c(cc2c1=O)OCO3)N1CCN(c2ccc(Cl)cc2)CC1	.	-7.7	.	.	.	.
O=C1C(Nc2ccccc2)=C/C(=N/S(=O)(=O)c2cccs2)c2ccccc21	-3.8	/	/	/	/	/
CCCCC1(C)Nc2ccccc2-c2nc3ccccc3n21 (configuration not stated)	.	-4.9	.	.	/	.
COc1cc(/C=C/C(=O)OCC(=O)NCC2CCCO2)ccc1OCC#N (configuration not stated)	.	/	/	/	/	/
CCN(CC)c1nc2cc(OC)ccc2cc1C#N	.	/	39	.	.	.
CCOc1ccc(C(=O)c2cc([N+](=O)[O-])ccc2Cl)cc1	.	.	.	.	/	.
Cc1ccc(-c2nc(CSCC(=O)NCCCN3CCOCC3)c(C)o2)cc1	.	.	.	.	.	.
COC(=O)CSc1nc2ccc(NC(=O)CSc3nnnn3Cc3ccccc3)cc2s1	.	.	.	.	.	36.3
O=C(Cc1ccc(S(=O)(=O)N2CCOCC2)s1)Nc1ccc2c(c1)CCC2	.	-6.1	.	.	.	.

High-throughput results from PubChem BioAssay.
